LMPTP inh: blocks human LMPTP phosphatase; P24666; recombinant LMPTP-A, OMFP fluorogenic substrate, fluorescence intensity; inhibition, % at 20 µM; 360,000 compounds, 0.22% hits;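 active = compounds that cut the enzyme signal by at least half of the control window in the single-dose screen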;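 note: plate controls were DMSO wells with enzyme plus substrate for no effect and substrate without enzyme for full effect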
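Test system: LMPTP-A phosphatase enzyme. Amount: LMPTP-A at 0.625 nM final in the reaction. Reagent: OMFP substrate, 400 µM final. Times: 50 min at room temperature. Signal: endpoint fluorescence intensity from OMFP dephosphorylation. Read-out basis: % inhibition. Benchmarks: no-enzyme and uninhibited controls.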
STEP block: STEP (human) phosphatase inhibition; recombinant STEP, OMFP fluorogenic substrate, fluorescence; AID 588621; P54829; inhibition, % at 20 µM; 360,000 compounds, 0.25% hits;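 active = inhibition at 20 µM, scaled per plate between control wells, above about 37%, limit read from the data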;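 note: 0% = DMSO with enzyme and substrate and 100% = substrate only without enzyme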
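medium = Bis-Tris buffer pH 6.0, 2.5 mM DTT, 0.005% Tween 20 | test system = STEP (striatal-enriched tyrosine phosphatase) enzyme, cell-free | measure = normalized % inhibition | compound dosing = 20 µM, 1% DMSO | also added = 25 µM OMFP | schedule = reaction 20 min, ambient temperature | measured by = fluorescence read at 480 nm ex / 540 nm em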
HKDC1 inhibitor: HKDC1 (human) hexokinase inhibition; Q2TB90; recombinant HKDC1, G6PDH/diaphorase resazurin coupled fluorescence; inhibition, % at 20 µM; 340,000 compounds, 0.16% hits; AID 493160;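 active = inhibition above about 35% when tested at 20 µM, limit read from the data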;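 note: plate controls were DMSO wells with enzyme for no effect and DMSO wells lacking enzyme for full effect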
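Test system: recombinant HKDC1 (HK5) hexokinase enzyme, produced in-house; Amount: enzyme 5 µg/mL final; Buffer or medium: Tris pH 8.0 buffer with MgCl2, Tween-20, BSA, BME; Reagent: glucose and ATP substrates; Doses: 20 µM test compound, 1% DMSO; Incubation: 90 min reaction incubation at room temperature, dark; Detection: resorufin fluorescence at 613 nm.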
Scp1 inh: blocks human Scp-1 phosphatase activity | Q9GZU7 | AID 493091 | inhibition, % at 20 µM | 340,000 compounds, 0.88% hits | Recombinant Scp1, phosphopeptide, malachite green phosphate absorbance;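 active = inhibition above about 50% at 20 µM, limit read from the data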;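 note: plate controls were DMSO wells with enzyme for no effect and wells lacking enzyme for full effect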
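System: SCP-1 catalytic domain; Reagent: Phospho 17-mer peptide substrate; Doses: one concentration, 20 µM, with 1.0% DMSO; Incubation: 45 min room-temperature reaction, 5 min colour, 30 min stabiliser; Signal: Phosphate-binding colour reagent, absorbance read at 630 nm.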
SUMO1-SIM PPI: SUMO1-SIM interaction modulation. P63165. SUMO1 binding to a labelled peptide, TR-FRET, 1 h. inhibition, % at 20 µM. 360,000 compounds, 0.33% hits. AID 602429; in the data active = inhibition above about 37%
DNMT1 block: DNMT1 (human) enzyme inhibition; DNMT1 molecular beacon, Hinp1I cleavage, fluorescence; 360,000 compounds, 0.83% hits; inhibition (reported as % activation of signal), % at 10 µM; P26358; in the data active = inhibition above about 50%
Target sequence (P26358 504-1616 limits assumed): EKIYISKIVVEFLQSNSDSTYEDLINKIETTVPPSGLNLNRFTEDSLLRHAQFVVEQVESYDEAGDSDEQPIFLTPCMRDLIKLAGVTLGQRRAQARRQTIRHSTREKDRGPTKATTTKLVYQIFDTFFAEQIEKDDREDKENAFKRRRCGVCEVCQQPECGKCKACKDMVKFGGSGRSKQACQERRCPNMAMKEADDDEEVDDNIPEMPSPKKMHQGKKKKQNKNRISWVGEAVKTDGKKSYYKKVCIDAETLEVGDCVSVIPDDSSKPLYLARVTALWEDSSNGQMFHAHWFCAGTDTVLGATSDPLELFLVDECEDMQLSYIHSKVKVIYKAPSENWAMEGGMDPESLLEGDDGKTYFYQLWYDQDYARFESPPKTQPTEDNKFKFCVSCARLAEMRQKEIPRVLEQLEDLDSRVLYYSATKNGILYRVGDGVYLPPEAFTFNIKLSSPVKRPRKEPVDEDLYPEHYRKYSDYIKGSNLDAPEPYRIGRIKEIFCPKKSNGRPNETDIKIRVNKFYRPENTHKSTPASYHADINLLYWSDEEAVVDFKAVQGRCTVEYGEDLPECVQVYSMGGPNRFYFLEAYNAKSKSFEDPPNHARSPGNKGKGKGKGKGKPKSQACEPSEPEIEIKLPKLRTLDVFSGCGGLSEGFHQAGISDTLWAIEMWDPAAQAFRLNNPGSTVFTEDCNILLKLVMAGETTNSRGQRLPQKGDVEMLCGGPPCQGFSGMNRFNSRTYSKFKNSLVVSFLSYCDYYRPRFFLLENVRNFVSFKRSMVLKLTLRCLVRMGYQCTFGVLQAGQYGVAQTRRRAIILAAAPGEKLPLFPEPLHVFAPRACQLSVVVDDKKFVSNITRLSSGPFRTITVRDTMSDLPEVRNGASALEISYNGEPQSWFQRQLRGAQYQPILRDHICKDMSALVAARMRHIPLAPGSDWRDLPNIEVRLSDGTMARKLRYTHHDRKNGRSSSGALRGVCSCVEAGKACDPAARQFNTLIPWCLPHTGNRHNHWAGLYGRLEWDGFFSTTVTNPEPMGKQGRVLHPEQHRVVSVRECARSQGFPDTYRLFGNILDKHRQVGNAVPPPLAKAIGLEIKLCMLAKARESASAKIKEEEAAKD
Scp1 confirm: confirmation of human Scp-1 phosphatase inhibitors | shares compounds with Scp1 inh | AID 540281 | inhibition, % at 20 µM | 2,500 compounds, 61% hits | recombinant SCP-1 catalytic domain, phosphate release, malachite green absorbance;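 note: plate controls were DMSO with enzyme for no effect and buffer wells lacking enzyme for full effect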
MG interference: interferes with malachite green readout, flagging false Scp-1 hits; Colorimetric interference counterscreen, malachite green absorbance 630 nm; shares compounds with Scp1 inh; 2,500 tested, under 10 active; apparent inhibition (interference), % at 20 µM;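 note: compounds added after enzyme reaction finished so only phosphate colour detection is probed; plate controls were DMSO wells with completed Scp-1 reaction for no effect and substrate wells lacking enzyme for full effect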
Scp1 DSF: Scp-1 (human) binding by thermal shift; Recombinant SCP1, Sypro Orange thermal shift Tm; 1,500 compounds, 25% hits; AID 540329; thermal shift relative to vanadate control, % at 40 µM; shares compounds with Scp1 inh;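 active = substances whose mean melting-temperature shift, as a percentage of the reference inhibitor's shift, reaches about 5.3%, limit read from the data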;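 note: 0% = Tm of DMSO wells and 100% = Tm with sodium orthovanadate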
* = called active by the depositor; . = no result given. Rows were chosen to be rich in hits. Some 1.8% of all compounds tested hit in one or more screens of this group.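 Rule for the calls, unless noted: active = inhibition of at least 30% at 20 µM; inactive = the rest.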

SMILES | LMPTP inh | STEP block | HKDC1 inhibitor | Scp1 inh | SUMO1-SIM PPI | DNMT1 block | Scp1 confirm | MG interference | others
CC[C@H]1CN2CCC1C[C@@H]2[C@@H](O)c1ccnc2ccc(OC)cc12 (some centres undefined) | 1 | 0 | -1 | 5 | 2 | 2 | . | .
CC(C)[N+](C)(CCC(C(N)=O)(c1ccccc1)c1ccccc1)C(C)C | -1 | -1 | -1 | 99* | 1 | 3 | 91* | -7 | Scp1 DSF=-12
O=C(NCCCN1CCOCC1)C(Cl)(Cl)Cl | -2 | -2 | 13 | 4 | 3 | -2 | . | .
CCOP(=O)(Cc1cc(C#N)oc1C)OCC | 0 | -4 | 12 | -2 | -6 | -2 | . | .
COc1ccc(/C=C/C=C2C(=O)NC(=S)NC2=O)cc1 | 0 | 2 | 10 | 50* | 15 | 10 | 14 | -8
NCCc1cc(O)c(O)cc1O | 79* | -2 | 15 | -9 | 47* | 118* | . | .
CCOC(=O)C1(c2ccccc2)Oc2ccccc2C(c2ccc(OC)cc2)=C1C(=O)OC (centres undefined) | 2 | 0 | 0 | 97* | 2 | 9 | 1 | -18
C=CCn1c(O)c(C(C)=NCCN2CCN(C(=S)NC)CC2)c(=O)[nH]c1=O | -4 | 0 | -6 | -11 | -2 | 0 | . | .
O=C(O)CCn1cc(C=C2C(=O)NC(=S)NC2=O)c(-c2cc3ccccc3oc2=O)n1 | 0 | 2 | 4 | 87* | 10 | 53* | 69* | -9 | Scp1 DSF=-9
c1ccc2c(c1)[IH]c1ccccc1-2 | 12 | 1 | 9 | 8 | -1 | 53* | . | .
COP(=O)(NC(=O)C(Cl)(Cl)Cl)OC | -1 | -2 | -9 | -4 | 8 | -1 | . | .
C[C@]12CCC3C(CC[C@H]4C[C@@H](O)CC[C@]34C)C1C[C@@H](Br)[C@@H]2O (some centres undefined) | . | . | 3 | 59* | . | . | -4 | -8
CCCCn1c(N)c(C(=O)OCCOC)c2nc3ccccc3nc21 | -1 | -2 | 3 | 2 | -3 | -13 | . | .
Cc1ccccc1OCCCn1cc(C(=O)C(=O)N2CCOCC2)c2ccccc21 | 0 | 1 | 1 | -4 | 3 | 1 | . | .
O=C(O)c1cc[c]([Hg][Cl])cc1 | -1 | -3 | 4 | 96* | 0 | 29 | . | .
CCN1CCN(C(=O)COc2ccc(S(=O)(=O)N(C)Cc3ccccc3)cc2)CC1 | 1 | 0 | -2 | -8 | 3 | 1 | . | .
C[CH2][Hg][S]c1ccccc1C(=O)O | 2 | 2 | -3 | 101* | 10 | 26 | . | .
COc1ccc(C(=O)N/N=C/C23CC[C@@H](O)CC2(O)CC[C@@H]2[C@@H]3CCC3(C)C(C4=CC(=O)OC4)CCC23O)cc1 (some centres undefined) | -1 | 1 | 0 | 56* | 2 | -2 | 2 | -8
COC(=O)C1=C(c2cccc(C#N)c2)C[C@@H]2CC[C@H]1N2C(=O)NCCO | -2 | 2 | -5 | 71* | 3 | 6 | 2 | -1
C[C@H]1OC[C@@H](C[N+](C)(C)C)O1 | -3 | 1 | -4 | 101* | 1 | -29 | . | .
FC(F)(F)c1ccc(CNCCc2ccc3c(c2)OCO3)cc1 | -2 | 0 | -1 | -8 | 2 | -4 | . | .
COc1ccc2c3c1OC1C(O)C=CC4C(C2)[N+](C)(C)CCC341 (centres undefined) | -1 | -2 | 1 | 89* | -1 | -1 | 78* | -13 | Scp1 DSF=-20
CN(C)C(=O)OCc1n(C)cc[n+]1C | -1 | -2 | -6 | -6 | 11 | 2 | . | .
Clc1cccc(Cl)c1C1N2CCCN12 (centres undefined) | 1 | -2 | -5 | -4 | 1 | 0 | . | .
CCCC[N+]12CCC(CC1)C(=C(c1ccccc1)c1ccccc1)C2 | 0 | 1 | -6 | 98* | 2 | 2 | 86* | -7 | Scp1 DSF=0
SMILES | LMPTP inh | STEP block | HKDC1 inhibitor | Scp1 inh | SUMO1-SIM PPI | DNMT1 block | Scp1 confirm | MG interference | others
CCOC(=O)[C@]12Cc3cc(OC)ccc3[C@H]1N(Cc1ccccc1)C(=O)c1ccccc12 | 2 | 2 | 0 | -11 | 4 | 5 | . | .
C[N+]1(CC(COCc2ccccc2)OC(=O)Cc2ccccc2)CCOCC1 (centres undefined) | -1 | -1 | -8 | 112* | -4 | 11 | 89* | -4 | Scp1 DSF=-3
CCOc1cc(C=C2C(=O)NC(=S)NC2=O)ccc1O | 2 | -3 | 2 | 50 | -3 | -4 | 7 | -16
CSc1ccc(C(=O)C2CCCN(Cc3cnc(SC)nc3)C2)cc1 (centres undefined) | 0 | 0 | -8 | 5 | -2 | 3 | . | .
CN1CCN(C(=O)COc2ccc(N(C)S(=O)(=O)c3ccc(F)cc3)cc2)CC1 | 0 | -3 | -10 | 68* | -1 | -1 | -10 | -11
C[N+]1(CC2COC(c3ccco3)O2)CCCCC1 (centres undefined) | 0 | -1 | 3 | 109* | -1 | 0 | 84* | -17 | Scp1 DSF=-16
CCOC(=O)c1c(C)[nH]c(C(=O)C(C)N2CCCC2)c1C (centres undefined) | 6 | 0 | -10 | -9 | 1 | -3 | . | .
CC(C)COC(=O)c1ccccc1C(=O)OCC(C)C | 2 | 1 | -3 | -10 | 3 | -3 | . | .
CCN(CC)P(c1n(C)cc[n+]1C)N(CC)CC | 0 | 4 | -6 | 99* | -1 | 3 | 83* | -11 | Scp1 DSF=-26
Cc1cc(O)c2c(c1)C(=O)C13C(=C2O)C(=O)[C@H]2[C@@H](O)[C@@H]1[C@H]1[C@H](O)[C@@H]3C(=O)C3=C(O)c4c(O)cc(C)cc4C(=O)C312 (some centres undefined) | 6 | 1 | 67* | 1 | -10 | 18 | . | .
COc1nc2ccccc2c(=O)n1-c1ccc(Cl)cc1 | -1 | -1 | -13 | -7 | 0 | 15 | . | .
N#CCCn1cc(C(=O)Nc2ccccc2Cl)c(-c2ccc([N+](=O)[O-])cc2)n1 | -1 | -1 | -6 | -13 | -29 | 14 | . | .
COc1ccc(CCN)cc1O | -3 | -4 | -4 | -14 | -3 | -5 | . | .
O=C(O)CCn1cc(C=C2C(=O)NC(=S)NC2=O)c(-c2ccccc2)n1 | -3 | 5 | 0 | 21 | 7 | 3 | . | .
CC(C)C(O)(C(=O)OCC1=CCN2CCC(O)C12)C(C)O (centres undefined) | -5 | -3 | . | . | 0 | -1 | . | .

Bioassay records as filed in PubChem.
